Sampled rows, rich in hits. Any-hit rate of the full collection: about 2.7%.
PAFAH1B2 inh: PAFAH1B2 (human) inhibition; P68402; recombinant PAFAH1B2, FP-rhodamine activity probe, fluorescence polarization; inhibition, % at 3.39 µM; actives 1.2% (n = 340,000);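 active means inhibition above the mean of all tested compounds plus 3 SD, cut at about 24% in these data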;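 further: 0% = enzyme with DMSO and 100% = wells lacking PAFAH1B2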
Target sequence (P68402 whole entry, looked up): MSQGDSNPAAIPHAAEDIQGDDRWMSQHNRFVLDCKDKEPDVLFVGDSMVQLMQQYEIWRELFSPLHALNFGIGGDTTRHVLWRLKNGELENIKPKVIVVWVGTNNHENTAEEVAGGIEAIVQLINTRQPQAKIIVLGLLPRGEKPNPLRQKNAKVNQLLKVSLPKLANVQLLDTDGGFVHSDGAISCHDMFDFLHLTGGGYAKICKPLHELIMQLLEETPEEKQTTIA
ASAP1 GAP inh: ASAP1 ArfGAP inhibition. inhibition, % at 16.5 µM. Q9ULH1. actives 0.19% (n = 360,000). ASAP1-stimulated ARF1 GTP hydrolysis, GDP FP detection; in the data active means inhibition above about 25%;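 further: 0% = vehicle with enzyme and substrate and 100% = no enzyme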
Target sequence (Q9ULH1 325-724 limits assumed): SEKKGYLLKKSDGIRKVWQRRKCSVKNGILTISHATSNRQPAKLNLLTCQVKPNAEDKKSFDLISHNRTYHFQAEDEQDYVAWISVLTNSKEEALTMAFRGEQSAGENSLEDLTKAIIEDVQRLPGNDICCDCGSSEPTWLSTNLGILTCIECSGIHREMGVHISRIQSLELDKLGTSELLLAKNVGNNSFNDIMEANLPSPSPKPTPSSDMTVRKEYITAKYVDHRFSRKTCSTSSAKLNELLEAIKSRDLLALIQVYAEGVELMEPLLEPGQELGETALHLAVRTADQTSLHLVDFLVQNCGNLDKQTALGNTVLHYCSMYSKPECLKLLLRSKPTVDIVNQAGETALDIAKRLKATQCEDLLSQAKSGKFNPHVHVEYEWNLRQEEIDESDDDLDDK
PAFAH1B3 inh: blocks human PAF acetylhydrolase 1B catalytic subunit 3; Q15102; recombinant PAFAH1B3, FP-rhodamine probe, fluorescence polarization; inhibition, % at 3.39 µM; actives 0.28% (n = 340,000); AID 492972;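 active means inhibition above the screen-wide average of all tested compounds plus 3 SD, cut at about 25% in these data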;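 further: 0% = enzyme with DMSO only and 100% = wells lacking PAFAH1B3 protein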
pPAFAH inh: pPAFAH (human) enzyme inhibition; inhibition, % at 3.39 µM; recombinant pPAFAH, FP-rhodamine probe fluorescence polarization; actives 1.5% (n = 330,000); AID 463082;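 active means inhibition above the mean inhibition across the screen plus 3 SD, cut at about 25% in these data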;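 further: inhibitors block binding of the rhodamine activity-based probe so polarization drops; 0% = enzyme with DMSO and 100% = wells lacking pPAFAH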
PAFAH2 inh: inhibitors of human PAFAH2; Q99487; recombinant PAFAH2, FP-rhodamine activity probe, fluorescence polarization; inhibition, % at 3.39 µM; actives 0.99% (n = 340,000);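 active means inhibition above the mean over all tested compounds plus 3 SD, cut at about 30% in these data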;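 further: inhibitors block probe labeling of enzyme so polarization drops; 0% = enzyme with DMSO and 100% = wells lacking PAFAH2 protein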
ARFGAP1 inhibitor: rat ARFGAP1 inhibition. Q62848. Arfgap1-stimulated ARF1 GTP hydrolysis, GDP FP detection. inhibition, % at 16.5 µM. actives 0.26% (n = 360,000);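 active means inhibition above a per-plate limit, mean inhibition of low control wells plus 3 SD, cut at about 25% in these data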;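 further: 0% = DMSO wells with enzyme and 100% = wells lacking Arfgap1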
Target sequence (Q62848 1-136 limits assumed): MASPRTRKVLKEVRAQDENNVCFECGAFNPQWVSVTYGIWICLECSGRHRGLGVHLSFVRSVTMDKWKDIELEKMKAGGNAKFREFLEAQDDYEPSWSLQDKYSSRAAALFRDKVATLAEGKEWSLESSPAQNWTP
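Replicates: Single well per compound | Assay system: Truncated rat Arfgap1 GAP domain | Control set: No-Arfgap1 wells (100%) versus DMSO full-reaction wells (0%) | Times: Enzyme reaction 120 min at 25 °C after 20 min preincubation | Reagent: Human ARF1(Δ1-17)-GTP substrate | Measured by: Tracer-displacement fluorescence polarization with EDTA stop, 620/688 nm | Measure: Percent inhibition of Arfgap1-stimulated GTP hydrolysis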
PAFAH1B3 confirm: confirmation of human PAFAH1B3 inhibitors; recombinant PAFAH1B3, FP-Rh activity-based probe, fluorescence polarization; shares compounds with PAFAH1B3 inh; AID 493032; inhibition, % at 3.39 µM; actives 30% (n = 390);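 active means average inhibition over triplicate runs above the hit cutoff set in the earlier primary screen, cut at about 25% in these data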;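 further: 0% = enzyme with DMSO and 100% = wells lacking PAFAH1B3 protein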
* hit, by the source's call; x = no result shown; ! = not active in a repeat.

SMILES | PAFAH1B2 inh | ASAP1 GAP inh | PAFAH1B3 inh | pPAFAH inh | PAFAH2 inh | ARFGAP1 inhibitor | PAFAH1B3 confirm
O=S(=O)(Nc1c(S(=O)(=O)c2ccccc2)c2nc3ccccc3nc2n1C1CCCCC1)c1ccccc1 | 21.4 | 16.3 | 59.7* | 20.1 | 10.2 | 10.8 | 9.0
COc1ccc(/C=C2\SC(=O)N(CCNC(=O)C3CSC4(C)CCC(=O)N34)C2=O)cc1 (stereo not drawn) | 1.8 | 17.5 | 4.3 | 4.8 | 3.0 | -3.2 | x
NNC(=O)/C(=N/Nc1ccccc1)S(=O)(=O)c1ccc(Cl)cc1 | 2.8 | 3.1 | 40.2* | 11.6 | -3.8 | 7.3 | 37.5*
NNc1nccc(Nc2ccccc2C(=O)O)n1 | 18.0 | -1.3 | 28.3* | 9.4 | 25.0 | -7.2 | 12.3
Cc1cc2c(N=O)c(NO)ccc2[nH]1 | 21.2 | x | 44.2* | 10.1 | 9.2 | x | 34.9*
CCOc1ccc(NC2=CC(=O)C(=O)c3ccccc32)cc1 | 14.5 | -11.6 | 49.5* | x | 13.7 | 7.7 | 31.4*
O=C1C=C(O)c2[nH]c(=O)ccc2C1=O | 21.0 | -11.3 | 53.2* | x | 13.6 | -8.9 | 16.1
CCCOc1ccc(N2C(=O)CC(N(O)c3ccccc3)C2=O)cc1 (stereo not drawn) | 7.7 | -7.5 | -3.8 | 8.3 | -1.6 | 3.3 | x
Cc1cc(N/N=C/c2c(O)ccc3ccccc23)nc(-c2ccccc2O)n1 | 13.2 | 14.5 | 29.5* | 21.3 | 20.1 | 2.0 | 14.9
COc1cccc(OC)c1C(=O)OCC(=O)NCC1CCCCC1 | x | -6.7 | x | x | x | -7.4 | x
Cc1cc(C)c[n+](C2=C([O-])c3ccccc3C(=O)/C2=N\S(=O)(=O)c2cccs2)c1 | 4.0 | -0.5 | 32.9* | 9.5 | 8.7 | -4.8 | 22.8
CCC(=O)Oc1ccc(C/C(=N\O)c2ccc(O)cc2O)o1 | 16.3 | 5.5 | 27.4* | 19.5 | 17.6 | 10.0 | 37.8*
O=C(NCc1ccccc1)[C@H]1CCCN1C(=O)[C@H]1CCCN1C(=O)c1ccc(F)cc1F | x | -3.8 | x | x | x | 1.0 | x
On1nnc2c3ccccc3c3ccccc3c21 | 10.4 | 15.9 | 38.1* | 3.3 | 3.0 | -8.6 | 41.5*
O=C(CCl)NCCN1C(=O)S/C(=C\c2cccnc2)C1=O | -7.5 | 2.9 | -1.9 | -1.3 | -1.2 | -1.7 | x
O=C1C=C(Nc2ccc(F)cc2)c2ccccc2C1=O | 6.5 | -1.1 | 34.1* | 9.9 | 7.6 | 4.3 | 24.0
O=C(O)[C@@H]1[C@H]2C[C@H]3c4[nH]c5ccccc5c4CCN3C[C@@H]2CC[C@@H]1O | 17.2 | -12.9 | 27.8* | 7.8 | 6.0 | 4.3 | 23.8
O=C(CC1CCCC1)N[C@H](C(=O)N1CCC[C@H]1C(=O)NC1CCCC1)c1ccccc1 | x | 9.6 | x | x | x | 3.0 | x
C[C@@H]1CCCCO[C@@H](CN(C)S(=O)(=O)c2ccccc2)[C@@H](C)CN([C@H](C)CO)C(=O)c2cc(NS(=O)(=O)c3ccc(F)cc3)ccc2O1 | x | 6.1 | x | x | x | 5.9 | x
Cc1c(NS(=O)(=O)c2cccc(C(=O)NCc3ccccc3Cl)c2)c(=O)n(-c2ccccc2)n1C | 2.0 | -1.6 | 5.5 | x | 5.6 | -8.3 | x
CCC(C)n1c(NC(=O)c2ccccc2)c(C#N)c2nc3ccccc3nc21 (stereo not drawn) | 2.2 | 21.4 | 34.6* | 13.7 | -2.0 | 12.8 | 8.0
O=C(NC1CCCCC1)C(c1cccnc1)N(C(=O)CCl)c1ccc(F)cc1 (stereo not drawn) | 2.5 | 6.2 | 4.1 | 2.4 | -0.8 | 10.7 | x
COC(=O)CCc1nc2c(C#N)c(-c3ccc(Cl)cc3)ccn2n1 | -3.2 | -21.5 | 6.4 | 0.0 | 0.9 | 1.4 | x
CCN(CC)c1ccc(C(=O)NNC(=O)CNC(=O)c2ccco2)cc1 | 6.2 | -7.0 | 5.9 | x | 3.0 | -1.0 | x
Cc1nc(N)sc1-c1csc(Nc2cccc(C(=O)O)c2)n1 | 10.8 | 1.2 | 29.1* | x | 8.7 | 0.7 | 8.4
SMILES | PAFAH1B2 inh | ASAP1 GAP inh | PAFAH1B3 inh | pPAFAH inh | PAFAH2 inh | ARFGAP1 inhibitor | PAFAH1B3 confirm
COc1ccc(C(=O)Nc2ccc(S(=O)(=O)N3CCCC3)cc2)cc1 | 4.1 | 20.0 | -1.1 | -1.9 | -5.5 | 8.2 | x
NS(=O)(=O)c1ccc(-c2ccc(/C=C3\NC(=S)NC3=O)o2)cc1 | 2.5 | -7.3 | 34.0* | 15.3 | -1.5 | 6.3 | 11.7
Cc1cc(C)nc(NNS(=O)(=O)c2ccc(F)c(Cl)c2)n1 | 1.3 | -1.6 | -2.8 | 1.3 | 2.2 | 6.7 | x
Clc1ccc(Nc2nnc(-c3ccc4c(c3)OCO4)o2)cc1 | x | -0.2 | x | x | x | 3.9 | x
CC(C)Cn1c(N)c(C(=O)NCC2CCCO2)c2nc3ccccc3nc21 (stereo not drawn) | 7.7 | 11.0 | 32.3* | 13.1 | 12.2 | 12.7 | 14.2
COc1ccc(C(=O)c2c(C(F)(F)F)oc3c2C(=O)c2ccccc2C3=O)cc1 | 10.3 | x | 26.8* | 8.7 | 4.5 | x | 24.9
COC(=O)[C@]12C[C@H](CC(=O)NCc3cccs3)C(=O)N(Cc3ccc4c(c3)OCO4)C1=C[C@H](C(C)(C)C)O[C@@H]2C | x | -9.4 | x | x | x | -2.7 | x
CC1(c2cccc(Br)c2)NC(=O)N(CC(=O)c2ccc3c(c2)OCO3)C1=O (stereo not drawn) | x | 14.7 | x | x | x | 15.3 | x
CC1=NN(c2nc(-c3ccc(C)cc3)cs2)C(=O)C1N=Nc1cccc(O)c1 (stereo not drawn) | 9.7 | 3.8 | 26.4* | 20.4 | 18.4 | -3.7 | 15.2
CS(=O)(=O)N(Cc1ccccc1Cl)c1ccc(C(=O)NCc2ccccn2)cc1 | -4.1 | -13.4 | 4.3 | 5.6 | -2.0 | -0.7 | x
COCCCNC(=S)N1CCCN(c2nc3cc(C)c(C)cc3cc2C#N)CC1 | 9.7 | 6.3 | 26.2* | -0.7 | 2.0 | -8.9 | 4.0
COCCNC(=O)C1CCCN(C(=O)c2cc(-c3ccccc3)cs2)CC1 (stereo not drawn) | x | 0.4 | x | x | x | -2.1 | x
CC(C)(C)NCC(O)COc1cccc2c1C[C@H](O)[C@H](O)C2 (stereo partly drawn) | -7.2 | 6.2 | 33.1* | 1.5 | -3.9 | 6.8 | 8.9
CNCCCC12CCC(c3ccccc31)c1ccccc12 | -1.1 | 10.9 | 50.2*! | -1.0 | 2.2 | -6.5 | 6.8
COc1ccccc1C(=O)COC(=O)C1(C)CC1(Cl)Cl (stereo not drawn) | 4.1 | -8.7 | 10.2 | 5.5 | 1.9 | -7.2 | x
COc1ccc(-n2nc3c(c2NC(=O)COc2ccccc2OC)CS(=O)(=O)C3)cc1 | x | 4.9 | x | x | x | -6.2 | x
COCC(=O)OC1CCn2c1nc1c2C(=O)C(C)=C(NC(C)=O)C1=O (stereo not drawn) | 20.8 | 22.4 | 69.2* | x | 26.0 | -14.4 | 54.7*
CC(C)C[C@H]1COc2cc(Br)ccc2S(=O)(=O)N1Cc1ccc(F)cc1F | x | 7.3 | x | x | x | 7.8 | x
CC1CC(C)CN(C(=O)CNS(=O)(=O)c2ccc(Br)s2)C1 (stereo not drawn) | 21.5 | -8.3 | 8.0 | -3.4 | 4.2 | 1.8 | x
COCC(C)OC(=O)c1c(N)n(CC(C)C)c2nc3ccccc3nc12 (stereo not drawn) | 0.4 | 5.8 | 35.1* | 1.0 | -12.6 | 13.9 | 4.7

Assay outcomes: PubChem, The Scripps Research Institute Molecular Screening Center
